Source: ChEMBL document CHEMBL1134643 (J Med Chem, 2001)
Active and inactive are the calls of the source. The calls are words filed in the database; no cut-off is given here.

Tests used:
Mus musculus [1] = species on record: Mus musculus; experiment: Maximum receptor binding using mouse forebrain membranes and [3H]NC-NH2; format: functional; details: Membrane
In short: (§1)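 Forebrains from male Swiss mice are homogenised in 50 mM Tris-HCl, 2 mM EDTA, 100 μM PMSF, pH 7.4. Membranes are preincubated 30 min at 37 °C and stored at -80 °C. Displacement uses 0.5 nM [3H]NC-NH2, 200 μg protein, and graded ligand concentrations up to 10 μM, for 120 min at 25 °C.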

Nociceptin receptor [2] = target: Nociceptin receptor (Homo sapiens, UniProt P41146); experiment: Inhibition of forskolin stimulated cAMP accumulation in CHO cells stably expressing the human OP4 receptor; format: functional, cell-based
Mus musculus [3] = species on record: Mus musculus; experiment: Antagonist activity of compound in the electrically stimulated mouse vas deferens; format: functional
In short: (§2)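 Peptides without agonist effect in the mouse vas deferens (Mg2+-free Krebs, 33 °C, 0.05 Hz, 1 ms pulses) are tested up to 10 μM. Each is added 15 min before a cumulative concentration-response curve to NC(1-13)-NH2. pKB is calculated with the Gaddum-Schild equation, taking slope as unity, from the concentration-ratio of equieffective agonist concentrations.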

Nociceptin receptor [4] = target: Nociceptin receptor (Mus musculus, UniProt P35377); experiment: Inhibition of [3H]NC-NH2 binding to mouse forebrain membranes; parameters: species or system Membrane
[5] = target: Nociceptin receptor (Mus musculus) (UniProt P35377); experiment: Maximum receptor binding in the electrically stimulated mouse vas deferens; format: functional, tissue-based
In short: (§3)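 Vas deferens from male Swiss mice (25-30 g) is held in Mg2+-free Krebs at 33 °C, gassed with 95% O2/5% CO2 at pH 7.4. Tissue is stimulated at 0.05 Hz with 1 ms supramaximal pulses under 0.3 g resting tension, and twitches are recorded isotonically.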

Mus musculus [6] = species on record: Mus musculus; experiment: Maximum receptor binding assay determined by using mouse forebrain membrane and [3H]NC-NH2; format: functional; in short: as §1
Mus musculus [7] = species on record: Mus musculus; experiment: Maximum receptor binding assay determined by using mouse forebrain membrane and [3H]NC-NH2; Inactive; format: functional; in short: as §1
Mus musculus [8] = species on record: Mus musculus; experiment: Antagonist activity of compound in the electrically stimulated mouse vas deferens; Inactive; format: functional; in short: as §2
Mus musculus [9] = species on record: Mus musculus; experiment: Agonist activity of compound in the electrically stimulated mouse vas deferens; Inactive; format: functional; in short: as §3
Mus musculus [10] = species on record: Mus musculus; experiment: Maximum receptor binding assay determined by using mouse forebrain membrane and [3H]NC-NH2 at 10 uM; format: functional
Mus musculus [11] = species on record: Mus musculus; experiment: receptor binding constant using mouse forebrain membranes and [3H]NC-NH2 as radioligand; format: functional, Membrane; in short: as §1

Chain of Nociceptin receptor (Mus musculus, UniProt P35377) (P35377 whole entry): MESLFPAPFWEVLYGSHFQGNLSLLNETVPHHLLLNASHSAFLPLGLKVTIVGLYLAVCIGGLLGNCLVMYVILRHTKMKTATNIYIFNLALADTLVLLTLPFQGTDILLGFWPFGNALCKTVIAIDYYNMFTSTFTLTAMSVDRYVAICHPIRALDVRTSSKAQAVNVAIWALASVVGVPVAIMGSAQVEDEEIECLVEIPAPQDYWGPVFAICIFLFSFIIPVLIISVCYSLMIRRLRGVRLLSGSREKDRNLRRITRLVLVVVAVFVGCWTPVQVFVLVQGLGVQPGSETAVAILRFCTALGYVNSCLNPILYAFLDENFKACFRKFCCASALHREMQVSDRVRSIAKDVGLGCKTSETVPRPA
Chain of Nociceptin receptor (Mus musculus) (P35377 whole entry): as above
Chain of Nociceptin receptor (Homo sapiens, UniProt P41146) (P41146 whole entry): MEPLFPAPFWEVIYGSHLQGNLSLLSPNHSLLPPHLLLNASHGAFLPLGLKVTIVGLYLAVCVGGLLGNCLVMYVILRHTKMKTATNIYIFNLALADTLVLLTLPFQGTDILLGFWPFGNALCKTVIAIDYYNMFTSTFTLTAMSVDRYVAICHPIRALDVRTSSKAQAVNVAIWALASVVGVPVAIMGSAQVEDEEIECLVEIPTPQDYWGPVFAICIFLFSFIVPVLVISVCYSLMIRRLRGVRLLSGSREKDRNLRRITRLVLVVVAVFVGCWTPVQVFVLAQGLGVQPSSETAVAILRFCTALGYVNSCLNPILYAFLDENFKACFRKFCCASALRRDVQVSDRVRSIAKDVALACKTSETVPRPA

SMILES | Ki (Nociceptin receptor [4]) | Emax [5] | other results
C[C@H](NC(=O)CNC(=O)[C@@H](NC(=O)[C@H](Cc1cccc2ccccc12)NC(=O)CNC(=O)CNC(=O)[C@@H](N)Cc1ccccc1)[C@@H](C)O)C(=O)N[C@@H](CCCN=C(N)N)C(=O)N[C@@H](CCCCN)C(=O)N[C@@H](CO)C(=O)N[C@@H](C)C(=O)N[C@@H](CCCN=C(N)N)C(=O)N[C@@H](CCCCN)C(N)=O |  |  | Emax (Mus musculus [1]): -80%
C[C@H](NC(=O)CNC(=O)[C@@H](NC(=O)[C@H](Cc1ccc(O)cc1)NC(=O)CNC(=O)CNC(=O)[C@@H](N)Cc1ccccc1)[C@@H](C)O)C(=O)N[C@@H](CCCN=C(N)N)C(=O)N[C@@H](CCCCN)C(=O)N[C@@H](CO)C(=O)N[C@@H](C)C(=O)N[C@@H](CCCN=C(N)N)C(=O)N[C@@H](CCCCN)C(N)=O | 501 nM |  | EC50 (Nociceptin receptor [2]): 135 nM; pKb (Mus musculus [3]): 5.47
COc1ccc(C[C@H](NC(=O)CNC(=O)CNC(=O)[C@@H](N)Cc2ccccc2)C(=O)N[C@H](C(=O)NCC(=O)N[C@@H](C)C(=O)N[C@@H](CCCN=C(N)N)C(=O)N[C@@H](CCCCN)C(=O)N[C@@H](CO)C(=O)N[C@@H](C)C(=O)N[C@@H](CCCN=C(N)N)C(=O)N[C@@H](CCCCN)C(N)=O)[C@@H](C)O)cc1 | 89.1 nM | -80% | EC50 (Nociceptin receptor [2]): 63.1 nM
C[C@H](NC(=O)CNC(=O)[C@@H](NC(=O)[C@H](Cc1ccc(I)cc1)NC(=O)CNC(=O)CNC(=O)[C@@H](N)Cc1ccccc1)[C@@H](C)O)C(=O)N[C@@H](CCCN=C(N)N)C(=O)N[C@@H](CCCCN)C(=O)N[C@@H](CO)C(=O)N[C@@H](C)C(=O)N[C@@H](CCCN=C(N)N)C(=O)N[C@@H](CCCCN)C(N)=O | 17.4 nM | -76% | 
C[C@H](NC(=O)CNC(=O)[C@@H](NC(=O)[C@H](Cc1ccc(C(F)(F)F)cc1)NC(=O)CNC(=O)CNC(=O)[C@@H](N)Cc1ccccc1)[C@@H](C)O)C(=O)N[C@@H](CCCN=C(N)N)C(=O)N[C@@H](CCCCN)C(=O)N[C@@H](CO)C(=O)N[C@@H](C)C(=O)N[C@@H](CCCN=C(N)N)C(=O)N[C@@H](CCCCN)C(N)=O | 1 nM | -75% | 
C[C@H](NC(=O)CNC(=O)[C@@H](NC(=O)[C@H](Cc1ccccc1)NC(=O)CNC(=O)CNC(=O)[C@@H](N)Cc1ccccc1)[C@@H](C)O)C(=O)N[C@@H](CCCNC(=N)N)C(=O)N[C@@H](CCCCN)C(=O)N[C@@H](CO)C(=O)N[C@@H](C)C(=O)N[C@@H](CCCNC(=N)N)C(=O)N[C@@H](CCCCN)C(N)=O |  |  | Emax (Mus musculus [6]): -82%
C[C@H](NC(=O)CNC(=O)[C@@H](NC(=O)[C@H](Cc1ccc([N+](=O)[O-])cc1)NC(=O)CNC(=O)CNC(=O)[C@@H](N)Cc1ccccc1)[C@@H](C)O)C(=O)N[C@@H](CCCN=C(N)N)C(=O)N[C@@H](CCCCN)C(=O)N[C@@H](CO)C(=O)N[C@@H](C)C(=O)N[C@@H](CCCN=C(N)N)C(=O)N[C@@H](CCCCN)C(N)=O | 0.302 nM | -86% | 
C[C@H](NC(=O)CNC(=O)[C@@H](NC(=O)[C@H](Cc1ccc(-c2ccccc2)cc1)NC(=O)CNC(=O)CNC(=O)[C@@H](N)Cc1ccccc1)[C@@H](C)O)C(=O)N[C@@H](CCCN=C(N)N)C(=O)N[C@@H](CCCCN)C(=O)N[C@@H](CO)C(=O)N[C@@H](C)C(=O)N[C@@H](CCCN=C(N)N)C(=O)N[C@@H](CCCCN)C(N)=O |  |  | Emax (Mus musculus [7]): inactive; pKb (Mus musculus [8]): inactive; Log EC50 (Mus musculus [9]): inactive
C[C@H](NC(=O)CNC(=O)[C@@H](NC(=O)[C@H](CC1CCCCC1)NC(=O)CNC(=O)CNC(=O)[C@@H](N)Cc1ccccc1)[C@@H](C)O)C(=O)N[C@@H](CCCN=C(N)N)C(=O)N[C@@H](CCCCN)C(=O)N[C@@H](CO)C(=O)N[C@@H](C)C(=O)N[C@@H](CCCN=C(N)N)C(=O)N[C@@H](CCCCN)C(N)=O |  |  | Emax (Mus musculus [10]): -34%
C[C@H](NC(=O)CNC(=O)[C@@H](NC(=O)CN(Cc1ccccc1)C(=O)CNC(=O)CNC(=O)[C@@H](N)Cc1ccccc1)[C@@H](C)O)C(=O)N[C@@H](CCCN=C(N)N)C(=O)N[C@@H](CCCCN)C(=O)N[C@@H](CO)C(=O)N[C@@H](C)C(=O)N[C@@H](CCCN=C(N)N)C(=O)N[C@@H](CCCCN)C(N)=O |  |  | Emax (Mus musculus [10]): -16%
C[C@H](NC(=O)CNC(=O)[C@@H](NC(=O)[C@H](Cc1ccc(F)cc1)NC(=O)CNC(=O)CNC(=O)[C@@H](N)Cc1ccccc1)[C@@H](C)O)C(=O)N[C@@H](CCCN=C(N)N)C(=O)N[C@@H](CCCCN)C(=O)N[C@@H](CO)C(=O)N[C@@H](C)C(=O)N[C@@H](CCCN=C(N)N)C(=O)N[C@@H](CCCCN)C(N)=O | 0.398 nM | -85% | 
C[C@H](NC(=O)CNC(=O)[C@@H](NC(=O)[C@H](Cc1ccc(C#N)cc1)NC(=O)CNC(=O)CNC(=O)[C@@H](N)Cc1ccccc1)[C@@H](C)O)C(=O)N[C@@H](CCCN=C(N)N)C(=O)N[C@@H](CCCCN)C(=O)N[C@@H](CO)C(=O)N[C@@H](C)C(=O)N[C@@H](CCCN=C(N)N)C(=O)N[C@@H](CCCCN)C(N)=O | 0.603 nM | -84% | 
C[C@H](NC(=O)CNC(=O)[C@@H](NC(=O)[C@H](Cc1ccc(N)cc1)NC(=O)CNC(=O)CNC(=O)[C@@H](N)Cc1ccccc1)[C@@H](C)O)C(=O)N[C@@H](CCCN=C(N)N)C(=O)N[C@@H](CCCCN)C(=O)N[C@@H](CO)C(=O)N[C@@H](C)C(=O)N[C@@H](CCCN=C(N)N)C(=O)N[C@@H](CCCCN)C(N)=O | 1780 nM | -23% | 
Cc1ccc(C[C@H](NC(=O)CNC(=O)CNC(=O)[C@@H](N)Cc2ccccc2)C(=O)N[C@H](C(=O)NCC(=O)N[C@@H](C)C(=O)N[C@@H](CCCN=C(N)N)C(=O)N[C@@H](CCCCN)C(=O)N[C@@H](CO)C(=O)N[C@@H](C)C(=O)N[C@@H](CCCN=C(N)N)C(=O)N[C@@H](CCCCN)C(N)=O)[C@@H](C)O)cc1 |  | -73% | Log Ki (Mus musculus [11]): -7.84
CC(C)C[C@H](NC(=O)[C@H](CCCCN)NC(=O)[C@H](CCCN=C(N)N)NC(=O)[C@H](C)NC(=O)[C@H](CO)NC(=O)[C@H](CCCCN)NC(=O)[C@H](CCCN=C(N)N)NC(=O)[C@H](C)NC(=O)CNC(=O)[C@@H](NC(=O)[C@H](Cc1ccccc1)NC(=O)CNC(=O)CNC(=O)[C@@H](N)Cc1ccccc1)[C@@H](C)O)C(=O)N[C@@H](C)C(=O)N[C@@H](CC(N)=O)C(=O)N[C@@H](CCC(N)=O)C(=O)O | 1.91 nM |  | 
C[C@H](NC(=O)CNC(=O)[C@@H](NC(=O)[C@@H](NC(=O)CNC(=O)CNC(=O)[C@@H](N)Cc1ccccc1)[C@@H](C)c1ccccc1)[C@@H](C)O)C(=O)N[C@@H](CCCN=C(N)N)C(=O)N[C@@H](CCCCN)C(=O)N[C@@H](CO)C(=O)N[C@@H](C)C(=O)N[C@@H](CCCN=C(N)N)C(=O)N[C@@H](CCCCN)C(N)=O |  |  | Emax (Mus musculus [6]): -86%
C[C@H](NC(=O)CNC(=O)[C@@H](NC(=O)[C@H](Cc1ccccc1F)NC(=O)CNC(=O)CNC(=O)[C@@H](N)Cc1ccccc1)[C@@H](C)O)C(=O)N[C@@H](CCCN=C(N)N)C(=O)N[C@@H](CCCCN)C(=O)N[C@@H](CO)C(=O)N[C@@H](C)C(=O)N[C@@H](CCCN=C(N)N)C(=O)N[C@@H](CCCCN)C(N)=O | 3.63 nM | -94% | 
C[C@H](NC(=O)CNC(=O)[C@@H](NC(=O)[C@H](Cc1ccc(Br)cc1)NC(=O)CNC(=O)CNC(=O)[C@@H](N)Cc1ccccc1)[C@@H](C)O)C(=O)N[C@@H](CCCN=C(N)N)C(=O)N[C@@H](CCCCN)C(=O)N[C@@H](CO)C(=O)N[C@@H](C)C(=O)N[C@@H](CCCN=C(N)N)C(=O)N[C@@H](CCCCN)C(N)=O | 1.82 nM | -85% | 
C[C@H](NC(=O)CNC(=O)[C@@H](NC(=O)[C@H](Cc1ccc2ccccc2c1)NC(=O)CNC(=O)CNC(=O)[C@@H](N)Cc1ccccc1)[C@@H](C)O)C(=O)N[C@@H](CCCN=C(N)N)C(=O)N[C@@H](CCCCN)C(=O)N[C@@H](CO)C(=O)N[C@@H](C)C(=O)N[C@@H](CCCN=C(N)N)C(=O)N[C@@H](CCCCN)C(N)=O |  |  | Emax (Mus musculus [6]): -75%
C[C@H](NC(=O)CNC(=O)[C@@H](NC(=O)[C@H](Cc1cccc(F)c1)NC(=O)CNC(=O)CNC(=O)[C@@H](N)Cc1ccccc1)[C@@H](C)O)C(=O)N[C@@H](CCCN=C(N)N)C(=O)N[C@@H](CCCCN)C(=O)N[C@@H](CO)C(=O)N[C@@H](C)C(=O)N[C@@H](CCCN=C(N)N)C(=O)N[C@@H](CCCCN)C(N)=O | 0.891 nM | -90% | 
C[C@H](NC(=O)CNC(=O)[C@@H](NC(=O)[C@H](Cc1ccc(Cl)cc1)NC(=O)CNC(=O)CNC(=O)[C@@H](N)Cc1ccccc1)[C@@H](C)O)C(=O)N[C@@H](CCCN=C(N)N)C(=O)N[C@@H](CCCCN)C(=O)N[C@@H](CO)C(=O)N[C@@H](C)C(=O)N[C@@H](CCCN=C(N)N)C(=O)N[C@@H](CCCCN)C(N)=O | 0.794 nM | -82% | 
C[C@H](NC(=O)CNC(=O)[C@@H](NC(=O)[C@H](Cc1ccccc1)N(C)C(=O)CNC(=O)CNC(=O)[C@@H](N)Cc1ccccc1)[C@@H](C)O)C(=O)N[C@@H](CCCN=C(N)N)C(=O)N[C@@H](CCCCN)C(=O)N[C@@H](CO)C(=O)N[C@@H](C)C(=O)N[C@@H](CCCN=C(N)N)C(=O)N[C@@H](CCCCN)C(N)=O |  |  | Emax (Mus musculus [6]): -84%
